Assay [1] has as its target T1, P2Y12R (WT) (Homo sapiens, UniProt Q9H244, D294N). In words: [3H]2MeSADP displacement, membranes. The assay is classed as binding.
The target of assay [2] is T2, P2Y12R (WT) (Homo sapiens, UniProt Q9H244). In words: [3H]2MeSADP displacement, membranes. It counts as binding.
Assay [3] concerns the target P2Y12R (WT) (Homo sapiens, UniProt Q9H244, N159A). In words: saturation radioligand binding, membranes. The gist of the method: (§1)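 Human P2Y12R (wild type or single alanine mutants) in pcDNA3.0, transiently transfected into COS7 cells and harvested 48 h later. Membranes: 1,000g spin, then 20,000g pellet for 60 min, stored at −80 °C. [3H]2MeSADP (3.5 Ci mmol−1, 0.4–46 nM) was incubated with 5 μg membrane protein in Tris-HCl with 10 mM MgCl2. Nonspecific binding was defined with 10 μM P2Y12R antagonist. Bound ligand was separated by filtration, washed with cold buffer and counted by scintillation. Kd is mean ± s.e.m., 3–6 independent experiments in duplicate.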

Assay [4] has as its target T2, P2Y12R (WT). In words: saturation radioligand binding, membranes. The gist of the method:
as §1

In assay [5] the target is P2Y12R (WT) (Homo sapiens, UniProt Q9H244, S156A). In words: saturation radioligand binding, membranes. The procedure, abridged: as §1
Assay [6] concerns the target T1, P2Y12R (WT). In words: saturation radioligand binding, membranes. The procedure, abridged: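 Receptor construct carrying the D294N mutation, with BRIL fused into ICL3, expressed in Sf9 cells. Membranes were prepared by homogenization, a 1,000g spin, then a 20,000g 60 min pellet. Saturation binding used [3H]2MeSADP (3.5 Ci mmol−1, 0.4–46 nM), 5 μg membrane protein, in Tris-HCl with 10 mM MgCl2. Nonspecific binding was defined with 10 μM P2Y12R antagonist. Filtration was followed by scintillation counting. Kd from independent experiments in duplicate.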

T1 sequence (Q9H244 whole entry D294N): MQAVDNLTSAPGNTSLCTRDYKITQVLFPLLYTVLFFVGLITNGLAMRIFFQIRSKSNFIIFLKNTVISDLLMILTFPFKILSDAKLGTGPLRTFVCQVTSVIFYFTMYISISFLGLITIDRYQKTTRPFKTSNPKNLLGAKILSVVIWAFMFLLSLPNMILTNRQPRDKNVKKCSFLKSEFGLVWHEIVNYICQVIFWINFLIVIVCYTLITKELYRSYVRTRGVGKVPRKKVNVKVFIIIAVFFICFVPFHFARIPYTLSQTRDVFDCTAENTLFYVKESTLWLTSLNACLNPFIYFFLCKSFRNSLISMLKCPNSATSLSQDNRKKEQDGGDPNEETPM
T2 sequence (Q9H244 whole entry): as the sequence (Q9H244 whole entry D294N) above, with N294D counted along it
Sequence of P2Y12R (WT) (Homo sapiens, UniProt Q9H244, S156A) (Q9H244 whole entry S156A, the tested form may be a part): as the sequence (Q9H244 whole entry D294N) above, with S156A, N294D counted along it
Sequence of P2Y12R (WT) (Homo sapiens, UniProt Q9H244, N159A) (Q9H244 whole entry N159A): as the sequence (Q9H244 whole entry D294N) above, with N159A, N294D counted along it

In the case of `CCCSc1nc(N[C@@H]2C[C@H]2c2ccc(F)c(F)c2)c2nnn([C@@H]3C[C@H](OCCO)[C@@H](O)[C@H]3O)c2n1` [Ticagrelor], the results for the Ki at P2Y12R (WT) [1] and on P2Y12R (WT) [2] were 424 ± 193 nM and 454 ± 110 nM, respectively.

Consider `Nc1ncnc2c1ncn2[C@@H]1O[C@H](COP(=O)(O)OP(=O)(O)O)[C@@H](O)[C@H]1O` [ADP], for which the Ki at P2Y12R (WT) [1] is 169 ± 81 nM; on P2Y12R (WT) [2], 332 ± 35 nM.

In the case of `CCOC(=O)c1cc(C#N)c(N2CCC(C(=O)NS(=O)(=O)Cc3ccccc3)CC2)nc1C` [AZD1283, Ethyl 6-(4-((benzylsulphonyl)carbamoyl)piperidin-1-yl)-5-cyano-2-methylnicotinate], the Ki at P2Y12R (WT) [2] turned out to be 31.5 ± 11.9 nM.

On to `CSc1nc(N)c2ncn([C@@H]3O[C@H](COP(=O)(O)OP(=O)(O)O)[C@@H](O)[C@H]3O)c2n1` [2MeSADP, 2-methylthio-adenosine 5′-diphosphate], for which the Kd on P2Y12R (WT) [3] is 6.39 ± 0.94 nM; at P2Y12R (WT) [4], 4.25 ± 0.87 nM; at P2Y12R (WT) [5] it was 5.66 ± 0.72 nM; at P2Y12R (WT) [6] it was 33.6 ± 10.2 nM. Moreover, the Ki on P2Y12R (WT) [1] was 80.8 ± 16.8 nM; at P2Y12R (WT) [2] it was 120 ± 7.3 nM.

Take `CSc1nc(N)c2ncn([C@@H]3O[C@H](COP(=O)(O)OP(=O)(O)OP(=O)(O)O)[C@@H](O)[C@H]3O)c2n1` [2MeSATP]: the Ki on P2Y12R (WT) [1] was found to be 82.4 ± 28.5 nM; at P2Y12R (WT) [2], 119 ± 19.8 nM.

`Nc1c(S(=O)(=O)O)cc(Nc2ccc(Nc3ccccc3)c(S(=O)(=O)O)c2)c2c1C(=O)c1ccccc1C2=O` [PSB-0739]: the values for the Ki on P2Y12R (WT) [1] and at P2Y12R (WT) [2] were 72.8 ± 16.7 nM and 275 ± 58 nM, respectively.

Values taken from article PMC4174307 (Nature, 2014).
